For one experiment, the system named is A549. Briefly: In vitro cytotoxicity against A549 (human lung carcinoma) cell line. The class given is functional, cell-based. A digest of the protocol: (§1)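 Inhibition of cell proliferation measured against untreated cells after 72 h incubation at 37 °C. Read-out by MTT colorimetric microtiter assay. IC50 taken as the agent concentration giving 50% inhibition of proliferation.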

The subject of a further experiment is B16-F10. In words: In vitro cytotoxicity against B16F10 (mouse melanoma) cell line. The class given is functional, cell-based. The gist of the method:
as §1

Another experiment deals with HT-29. Briefly: In vitro cytotoxicity against HT-29 (human colon adenocarcinoma) cell line. The class given is functional, cell-based. The gist of the method:
as §1

In the next experiment the test system is P388. In words: In vitro cytotoxicity against P388 (murine leukemia) cell line. The class given is functional, cell-based. As to conditions: Mus musculus. The gist of the method: as §1
Experiment [1] can be described thus: Compound was tested for the concentration of agent which reduces the supernatant protein concentration (tubulin, 1 mg/mL) by 50%; ED50/ED50taxol. Type of experiment: functional. A digest of the protocol: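 Tubulin assembly assay with tubulin at 1 mg/mL, 15 min at 37 °C. Read-out is protein left in the supernatant. ED50 is the agent concentration that lowers supernatant protein by 50%. Value expressed as a ratio to the ED50 of taxol.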

Each structure is given as a SMILES string. ≈ marks a conversion by molar mass, not a printed value.

This is an account of results in ChEMBL document CHEMBL1127617, “Synthesis and biological evaluation of C-3'-modified analogs of 9(R)-dihydrotaxol” (J Med Chem, 1994).

`CC[C@H](NC(=O)OC(C)(C)C)[C@@H](O)C(=O)O[C@H]1C[C@@]2(O)[C@@H](OC(=O)c3ccccc3)[C@@H]3[C@]4(OC(C)=O)CO[C@@H]4C[C@H](O)[C@@]3(C)[C@@H](O)[C@H](OC(C)=O)C(=C1C)C2(C)C`: the concentration for half-maximal inhibition (IC50) (as a rule, the concentration that gives 50% inhibition) in the experiment with A549 came to 0.00083 µg/mL (≈ 0.00103 µM); with B16-F10, 0.0032 µg/mL (≈ 0.00398 µM); in the experiment with HT-29 it was 0.0014 µg/mL (≈ 0.00174 µM); in the experiment with P388 it was 0.011 µg/mL (≈ 0.0137 µM). The Ratio in experiment [1] was determined as 0.61.

In the case of `CC(=O)O[C@@H]1C2=C(C)[C@@H](OC(=O)[C@H](O)[C@@H](NC(=O)c3ccccc3)c3ccccc3)C[C@@](O)([C@@H](OC(=O)c3ccccc3)[C@@H]3[C@]4(OC(C)=O)CO[C@@H]4C[C@H](O)[C@@]3(C)[C@H]1O)C2(C)C`, the IC50 in the experiment with A549 turned out to be 0.019 µg/mL (≈ 0.0222 µM); in the experiment on B16-F10 it was 0.025 µg/mL (≈ 0.0292 µM); in the experiment with HT-29, 0.08 µg/mL (≈ 0.0935 µM); with P388, 0.053 µg/mL (≈ 0.0619 µM). Moreover, in experiment [1], the Ratio amounted to 0.86.

Regarding `CC(=O)O[C@@H]1C2=C(C)[C@@H](OC(=O)[C@H](O)[C@@H](NC(=O)OC(C)(C)C)C3CCCCC3)C[C@@](O)([C@@H](OC(=O)c3ccccc3)[C@@H]3[C@]4(OC(C)=O)CO[C@@H]4C[C@H](O)[C@@]3(C)[C@H]1O)C2(C)C`, the 50% inhibitory concentration (IC50) turned out to be 0.0065 µg/mL (≈ 0.00758 µM) with A549, 0.0057 µg/mL (≈ 0.00664 µM) in the experiment on B16-F10, 0.005 µg/mL (≈ 0.00583 µM) with HT-29 and 0.014 µg/mL (≈ 0.0163 µM) in the experiment with P388. The Ratio in experiment [1] turned out to be 0.57.

In the case of `CC(=O)O[C@@H]1C2=C(C)[C@@H](OC(=O)[C@H](O)[C@@H](NC(=O)OC(C)(C)C)[C@H]3COC(C)(C)O3)C[C@@](O)([C@@H](OC(=O)c3ccccc3)[C@@H]3[C@]4(OC(C)=O)CO[C@@H]4C[C@H](O)[C@@]3(C)[C@H]1O)C2(C)C`, the 50% inhibitory concentration (IC50) in the experiment with A549 was over 0.1 µg/mL; in the experiment with B16-F10, 0.086 µg/mL (≈ 0.0982 µM); with HT-29, over 0.1 µg/mL; in the experiment with P388, over 0.1 µg/mL. In addition, the Ratio in experiment [1] was determined as 7.91.

Take `CC(=O)O[C@@H]1C2=C(C)[C@@H](OC(=O)[C@H](O)[C@@H](NC(=O)OC(C)(C)C)C(C)O)C[C@@](O)([C@@H](OC(=O)c3ccccc3)[C@@H]3[C@]4(OC(C)=O)CO[C@@H]4C[C@H](O)[C@@]3(C)[C@H]1O)C2(C)C` (mixture of isomers): in experiment [1], the Ratio came to 1.2.

Turning to `CC(=O)O[C@@H]1C2=C(C)[C@@H](OC(=O)[C@H](O)[C@@H](NC(=O)OC(C)(C)C)C(C)O)C[C@@](O)([C@@H](OC(=O)c3ccccc3)[C@@H]3[C@]4(OC(C)=O)CO[C@@H]4C[C@H](O)[C@@]3(C)[C@H]1O)C2(C)C` (single isomer, unassigned) [listing 1 of 2 here], the IC50 in the experiment on A549, in the experiment with B16-F10, with HT-29 and in the experiment with P388 was over 0.1 µg/mL in each case.

For the compound `CC(=O)O[C@@H]1C2=C(C)[C@@H](OC(=O)[C@H](O)[C@H](C)NC(=O)OC(C)(C)C)C[C@@](O)([C@@H](OC(=O)c3ccccc3)[C@@H]3[C@]4(OC(C)=O)CO[C@@H]4C[C@H](O)[C@@]3(C)[C@H]1O)C2(C)C`, the IC50 was 0.015 µg/mL (≈ 0.019 µM) in the experiment on A549, 0.019 µg/mL (≈ 0.0241 µM) in the experiment with B16-F10, 0.0083 µg/mL (≈ 0.0105 µM) with HT-29 and 0.043 µg/mL (≈ 0.0544 µM) in the experiment with P388. The Ratio in experiment [1] amounted to 1.08.

`CC(=O)O[C@@H]1C2=C(C)[C@@H](OC(=O)[C@H](O)[C@H](COc3ccccc3)NC(=O)c3ccccc3)C[C@@](O)([C@@H](OC(=O)c3ccccc3)[C@@H]3[C@]4(OC(C)=O)CO[C@@H]4C[C@H](O)[C@@]3(C)[C@H]1O)C2(C)C`: the IC50 with A549 is 0.092 µg/mL (≈ 0.104 µM); in the experiment with B16-F10, 0.084 µg/mL (≈ 0.0948 µM); with HT-29 it was 0.039 µg/mL (≈ 0.044 µM); in the experiment on P388, over 0.1 µg/mL. For the same compound, the Ratio in experiment [1] was found to be 5.81.

As to `COC[C@H](NC(=O)c1ccccc1)[C@@H](O)C(=O)O[C@H]1C[C@@]2(O)[C@@H](OC(=O)c3ccccc3)[C@@H]3[C@]4(OC(C)=O)CO[C@@H]4C[C@H](O)[C@@]3(C)[C@@H](O)[C@H](OC(C)=O)C(=C1C)C2(C)C`, the 50% inhibitory concentration (IC50) in the experiment on A549 is over 0.1 µg/mL; with B16-F10, over 0.1 µg/mL; with HT-29, 0.079 µg/mL (≈ 0.0959 µM); in the experiment with P388 it was over 0.1 µg/mL. Also, in experiment [1], the Ratio worked out at 3.14.

On to `CC(=O)O[C@@H]1C2=C(C)[C@@H](OC(=O)[C@H](O)[C@H](CC(C)C)NC(=O)OC(C)(C)C)C[C@@](O)([C@@H](OC(=O)c3ccccc3)[C@@H]3[C@]4(OC(C)=O)CO[C@@H]4C[C@H](O)[C@@]3(C)[C@H]1O)C2(C)C`, for which the half-inhibitory concentration (IC50) in the experiment with A549 is 0.00012 µg/mL (≈ 0.000144 µM); in the experiment with B16-F10 it was 0.0009 µg/mL (≈ 0.00108 µM); with HT-29 it was 0.00038 µg/mL (≈ 0.000457 µM); in the experiment with P388 it was 0.00036 µg/mL (≈ 0.000433 µM). In experiment [1], the Ratio came out at 0.95.

As for `CCCC[C@@H](NC(=O)OC(C)(C)C)[C@@H](O)C(=O)O[C@H]1C[C@@]2(O)[C@@H](OC(=O)c3ccccc3)[C@@H]3[C@]4(OC(C)=O)CO[C@@H]4C[C@H](O)[C@@]3(C)[C@@H](O)[C@H](OC(C)=O)C(=C1C)C2(C)C`, the half-maximal inhibitory concentration (IC50) with A549 was over 0.1 µg/mL; in the experiment with B16-F10, over 0.1 µg/mL; in the experiment on HT-29, 0.067 µg/mL (≈ 0.0805 µM); in the experiment with P388 it was over 0.1 µg/mL. Besides, the Ratio in experiment [1] was 9.74.

In the case of `CC(=O)O[C@@H]1C2=C(C)[C@@H](OC(=O)[C@H](O)[C@@H](NC(=O)OC(C)(C)C)[C@H](O)CO)C[C@@](O)([C@@H](OC(=O)c3ccccc3)[C@@H]3[C@]4(OC(C)=O)CO[C@@H]4C[C@H](O)[C@@]3(C)[C@H]1O)C2(C)C`, the 50% inhibitory concentration (IC50) in the experiment with A549, in the experiment with B16-F10, with HT-29 and in the experiment on P388 was over 0.1 µg/mL each time. In addition, the Ratio in experiment [1] worked out at 2.71.

`CCCCC[C@H](NC(=O)OC(C)(C)C)[C@@H](O)C(=O)O[C@H]1C[C@@]2(O)[C@@H](OC(=O)c3ccccc3)[C@@H]3[C@]4(OC(C)=O)CO[C@@H]4C[C@H](O)[C@@]3(C)[C@@H](O)[C@H](OC(C)=O)C(=C1C)C2(C)C`: the IC50 stood at 0.012 µg/mL (≈ 0.0142 µM) in the experiment on A549, 0.014 µg/mL (≈ 0.0165 µM) with B16-F10, 0.016 µg/mL (≈ 0.0189 µM) in the experiment with HT-29 and 0.016 µg/mL (≈ 0.0189 µM) in the experiment on P388. Moreover, the Ratio in experiment [1] worked out at 2.

As to `CC(=O)O[C@@H]1C2=C(C)[C@@H](OC(=O)[C@H](O)[C@H](Cc3ccccc3)NC(=O)OC(C)(C)C)C[C@@](O)([C@@H](OC(=O)c3ccccc3)[C@@H]3[C@]4(OC(C)=O)CO[C@@H]4C[C@H](O)[C@@]3(C)[C@H]1O)C2(C)C`, the half-inhibitory concentration (IC50) with A549, in the experiment with B16-F10, in the experiment with HT-29 and in the experiment with P388 was over 0.1 µg/mL throughout. Also, in experiment [1], the Ratio is over 17.1.

On to `CCCC[C@H](NC(=O)OC(C)(C)C)[C@@H](O)C(=O)O[C@H]1C[C@@]2(O)[C@@H](OC(=O)c3ccccc3)[C@@H]3[C@]4(OC(C)=O)CO[C@@H]4C[C@H](O)[C@@]3(C)[C@@H](O)[C@H](OC(C)=O)C(=C1C)C2(C)C`, for which the IC50 in the experiment with A549 came out at 0.0095 µg/mL (≈ 0.0114 µM); with B16-F10, 0.0097 µg/mL (≈ 0.0117 µM); with HT-29, 0.0088 µg/mL (≈ 0.0106 µM); in the experiment on P388, 0.018 µg/mL (≈ 0.0216 µM). Further, in experiment [1], the Ratio is 2.15.

As for `CC(=O)O[C@@H]1C2=C(C)[C@@H](OC(=O)[C@H](O)[C@@H](NC(=O)OC(C)(C)C)c3ccccc3)C[C@@](O)([C@@H](OC(=O)c3ccccc3)[C@@H]3[C@]4(OC(C)=O)CO[C@@H]4C[C@H](O)[C@@]3(C)[C@H]1O)C2(C)C`, the IC50 came out at 0.003 µg/mL (≈ 0.00352 µM) in the experiment on A549, 0.0004 µg/mL (≈ 0.00047 µM) in the experiment on B16-F10, 0.00016 µg/mL (≈ 0.000188 µM) with HT-29 and 0.0025 µg/mL (≈ 0.00293 µM) in the experiment with P388. The Ratio in experiment [1] amounted to 0.87.

With `CC(=O)O[C@@H]1C2=C(C)[C@@H](OC(=O)[C@H](O)[C@@H](NC(=O)OC(C)(C)C)c3cscn3)C[C@@](O)([C@@H](OC(=O)c3ccccc3)[C@@H]3[C@]4(OC(C)=O)CO[C@@H]4C[C@H](O)[C@@]3(C)[C@H]1O)C2(C)C`, the 50% inhibitory concentration (IC50) in the experiment with A549 is 0.0063 µg/mL (≈ 0.00733 µM); in the experiment on B16-F10, 0.0003 µg/mL (≈ 0.000349 µM); in the experiment with HT-29, 0.00092 µg/mL (≈ 0.00107 µM); in the experiment with P388 it was 0.0014 µg/mL (≈ 0.00163 µM). Further, the Ratio in experiment [1] is 1.36.

`C=C[C@H](NC(=O)OC(C)(C)C)[C@@H](O)C(=O)O[C@H]1C[C@@]2(O)[C@@H](OC(=O)c3ccccc3)[C@@H]3[C@]4(OC(C)=O)CO[C@@H]4C[C@H](O)[C@@]3(C)[C@@H](O)[C@H](OC(C)=O)C(=C1C)C2(C)C`: the IC50 with A549 amounted to 0.0011 µg/mL (≈ 0.00137 µM); in the experiment with B16-F10, 0.0044 µg/mL (≈ 0.00549 µM); in the experiment on HT-29, 0.0018 µg/mL (≈ 0.00224 µM); in the experiment with P388 it was 0.016 µg/mL (≈ 0.02 µM). Further, the Ratio in experiment [1] amounted to 0.92.

For the compound `CC(=O)O[C@@H]1C2=C(C)[C@@H](OC(=O)[C@H](O)[C@@H](NC(=O)OC(C)(C)C)C(C)O)C[C@@](O)([C@@H](OC(=O)c3ccccc3)[C@@H]3[C@]4(OC(C)=O)CO[C@@H]4C[C@H](O)[C@@]3(C)[C@H]1O)C2(C)C` (single isomer, unassigned) [listing 2 of 2 here], the Ratio in experiment [1] stood at 0.8.
